Yeast lifespan up – compounds extending yeast replicative lifespan, primary screen, S. cerevisiae, OD615; S. cerevisiae growth with nicotinamide; deaD strain in restrictive glucose medium; inhibition of the nicotinamide effect, % at 10 µM; hit rate 0.68% among 130,000; AID 775, 2007;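 active = inhibition above a set limit, placed 3 SD over the median of all compounds, cut at about 26% in these data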;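 note: 0% = nicotinamide-treated wells and 100% = cells grown without nicotinamide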
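Test system: DeaD-strain S. cerevisiae / Buffer or medium: restrictive glucose medium / Also added: nicotinamide 1.5 mM / Doses: one concentration, 10 µM, DMSO 0.25% / Schedule: 48 h at 30 °C / Signal: OD615 measurement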
Yeast growth inh – growth inhibitors of yeast BB579 in restrictive medium, primary screen, yeast lifespan-shortening project, S. cerevisiae; OD615, 48 h; inhibition, % at 10 µM; hit rate 0.51% among 140,000;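 active = inhibition above a set limit, 3 SD over the mean compound inhibition, cut at about 44% in these data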
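System: Saccharomyces cerevisiae DeaD strain BB579, replicative lifespan model yeast. Buffer or medium: restrictive glucose-based CSMM-D medium. Doses: one dose, 10 µM compound with 0.25% DMSO. Timing: 4 h preincubation and 48 h exposure at 30 °C. Detection: turbidity as optical density at 615 nm. Benchmarks: amphotericin B 10 µg/mL, positive.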
RAM inhibit – inhibitors of the yeast RAM network, primary screen, dse1pr::URA3 reporter, 5-FOA selection. S. cerevisiae dse1pr::URA3 reporter, 5-FOA growth OD615, 2 d; analog-sensitive cbk1-as2 kinase mutant strain. inhibition, % at 50 µM. hit rate 1.8% among 190,000. AID 868, 2007;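 active = inhibition above a set limit, 3 SD over mean compound inhibition, cut at about 8.4% in these data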;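 note: 0% = DMSO-only wells with no growth and 100% = 10 µM 1-NA-PP1 full growth; inhibition rescues growth on 5-FOA so higher OD means more RAM inhibition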
* marks the source's active call; other numbers are inactive results; / = not tested or not shown. An excerpt weighted towards active compounds, which were near 2.6% of everything screened.

SMILES | Yeast lifespan up | Yeast growth inh | RAM inhibit
CCc1ccc(-n2cccc2/C=C2/C(=N)N3C(=NC2=O)SN=C3S(C)(=O)=O)cc1 | / | / | 11*
COc1ccc(C(=O)Cc2nnc(C)s2)cc1 | -4 | -2 | 0
O=Nc1c(O)n(Cc2cccc(C(F)(F)F)c2)c2ccccc12 | / | / | 4
COc1ccc(OC)c(NC(=O)CSc2nnc(C)n2Cc2ccccc2)c1 | -8 | -13 | 9.2*
C/C(N)=C(/C#N)C(=O)COC(=O)Cc1coc2ccc3ccccc3c12 | / | / | 2
CC(=O)N1CCN(c2ccc(NC(=O)COc3ccc(Cl)cc3Cl)cc2)CC1 | -4 | -5 | 10*
O=C(NCc1ccc2c(c1)OCO2)c1ccc(CSCc2ccccc2Cl)o1 | 0 | -14 | 11*
C=CCSc1nc2sc3c(c2c(=O)n1CC)CCc1ccccc1-3 | -3 | -30 | 9.2*
O=C(Nc1ccn(Cc2ccc(Cl)cc2)n1)c1ccccc1 | / | / | 1
COc1ccc(-c2csc(NC(=O)CSc3ccc(Br)cc3)n2)c(OC)c1 | -2 | -43 | 2
O=C(c1ccc(Cl)cc1)c1c[nH]c(C(=O)C(Cl)(Cl)Cl)c1 | -22 | 84* | 0
CCOC(=O)C1=CN(Cc2ccc(OC)cc2)C=C(C(=O)OCC)C1c1cccs1 | / | / | 10*
Cc1ccc(C(=O)Nc2ccc(Cl)cc2C)c(Cl)c1 | / | / | 3
CCOC(=O)c1c(N)sc2c(OC)c(Br)ccc12 | -23 | 95* | 2
COc1ccc(-c2cc3nc(C)cc(N4CC(C)CC(C)C4)n3n2)cc1 (stereo unspecified) | / | 71* | 1
CCCCC(=NCCc1c(C)[nH]c2ccccc12)C1=C(O)CC(c2ccccc2)CC1=O (stereo unspecified) | / | / | 4
Cc1sc(NC(=O)c2ccco2)c(C(c2cccnc2)N2CCN(CCO)CC2)c1C (stereo unspecified) | / | / | 2
CS(=O)(=O)N(CC(=O)NC1CCCC1)C1CCCCC1 | / | / | 0
CC(=O)N1c2ccccc2Nc2ccccc21 | -5 | -44 | 1
CCO[C@H]1OC(C(=O)N2CCN(C)CC2)=C[C@@H](c2ccc(Br)cc2)[C@@H]1CCCO | / | / | 2
Cc1cc(C)c(O)c(N)c1 | / | / | -1
COc1ccc(OC)c(C2C(C(=O)O)c3ccccc3C(=O)N2C)c1 (stereo unspecified) | -8 | -22 | 1
C/C=C/C(=O)OCC(=O)Nc1nc2ccc(C)cc2s1 | 49* | -19 | 5
COc1cc(/C=N/OCC(=O)Nc2ccc(OC(F)F)cc2)ccc1OCc1ccccc1 | 1 | -40 | 8.4*
O=C1OC(/C=C/c2ccc(Cl)cc2)=NC/1=C/c1ccco1 | 1 | -33 | 2
SMILES | Yeast lifespan up | Yeast growth inh | RAM inhibit
CN(Cc1cnccn1)Cc1ccccc1OCC(O)CN1CCc2ccccc2C1 (stereo unspecified) | / | / | 1
COc1cccc(NC(=O)CSc2nnc(-c3cccc(OC(C)C)c3)n2N)c1 | -6 | -40 | 11*
CC(=O)CCn1cnc([N+](=O)[O-])n1 | / | / | 0
CC1CC1C(=O)OCC(=O)Nc1cccc([N+](=O)[O-])c1 (stereo unspecified) | / | / | 1
CCC(C)(C)NC(=O)C(c1ccncc1)N(Cc1ccc(C)cc1)C(=O)c1csnn1 (stereo unspecified) | / | -32 | -1
COc1ccc(/C=C/c2nc(-c3ccccc3O)n(-c3ccccc3)n2)cc1 | -1 | -45 | 1
Cc1ccc(C)c(Nc2c([N+](=O)[O-])cc(C(=O)N3CC(=O)Nc4ccccc43)cc2[N+](=O)[O-])c1 | -29 | -67 | 5
O=c1[nH]c2ccccc2nc1C(Cl)c1ccccc1 (stereo unspecified) | 37* | -42 | -1
CC(c1cccs1)N(Cc1ccco1)C(=S)Nc1ccccc1Cl (stereo unspecified) | / | / | 4
CCN(CC)S(=O)(=O)c1cccc(NC(=O)c2cncc(Br)c2)c1 | / | / | 0
CCC(C(=O)Nc1nc(C)c(C(=O)OC)s1)c1ccccc1 (stereo unspecified) | / | / | 0
Cc1cc(NC(=O)Nc2cccc(C)c2C)no1 | / | / | 1
CCCCNC(=O)c1c(N)n(/N=C/c2ccccn2)c2nc3ccccc3nc12 | -6 | -64 | 0
O=C(NNC(=O)C1CC=CCC1C(=O)O)c1ccc(Cl)cc1 (stereo unspecified) | / | / | 1
CCCCCCNC(=O)C(C#N)c1nc2ccccc2nc1N1CCOCC1 (stereo unspecified) | -9 | -44 | 9.7*
Cc1cc(NC(=O)CSc2ccc3nnc(CCNS(=O)(=O)c4ccccc4)n3n2)no1 | / | / | 0
CC(/C=C1\SC(=S)N(CCCC(=O)Nc2ccc(C(=O)O)cc2)C1=O)=C\c1ccccc1 | 10 | -50 | 7
O=C(CN(c1ccc(Cl)cc1)S(=O)(=O)c1ccc(Cl)c([N+](=O)[O-])c1)NCCc1ccccc1 | / | / | 8.4*
Cc1ccc(S(=O)(=O)Nc2n[nH]nc2C(=O)NC2CCCCC2)cc1 | / | / | 1
Cc1nn(Cc2ccccc2)c(C)c1C(=O)OCC(=O)c1cc(C)n(C2CC2)c1C | -16 | -29 | 9.1*
O=C(c1c(F)c(F)c(F)c(F)c1F)N1CCN(c2cccc(C(F)(F)F)c2)CC1 | -4 | -30 | 5
CCOC(=O)c1cc(C#N)c(SCc2cccc3ccccc23)nc1C | -9 | -18 | 10*
CC1(C)C=Cc2c(c3c(c4c(=O)c(-c5ccc(O)cc5)coc24)OC(C)(C)CC3)O1 | / | / | 5
CC1CCCCC1NC(=O)/C(C#N)=C/c1ccccc1F (stereo unspecified) | 63* | -25 | -1
COc1ccc(NC(=S)N(CCCN2CCCC2)Cc2cccn2Cc2ccc(Cl)cc2)cc1Cl | / | / | 3
SMILES | Yeast lifespan up | Yeast growth inh | RAM inhibit
CCOC(=O)N1CCC(N2Cc3cccc(C(=O)Nc4cccc(F)c4)c3C2=O)CC1 | / | / | 3
CCn1c(=O)c(C(=O)NNS(=O)(=O)c2ccc(C)cc2)c(O)c2ccccc21 | 32* | -15 | 1
Cc1nn(-c2ccc(F)cc2)c(Cl)c1/C=C1\C(=O)Nc2ccccc21 | -1 | -31 | 8.6*
O=Cc1c(Cl)nc2ccccn12 | / | / | 4
CCN(C(=O)c1ccc2c(Cl)c3c(nc2c1)CCC3)c1cccc(C)c1 | 39* | -38 | -1
COc1ccccc1/C=C1\SC(=S)N(CC(=O)Nc2nnc(C)s2)C1=O | / | / | 4
O=C(NNC(=S)Nc1ccc(F)c(Cl)c1)c1ccccc1Br | / | / | 8
CCCC1COC(Cn2cncn2)(c2ccc(C)cc2)O1 (stereo unspecified) | -20 | 94* | -1
C/[N+]([O-])=C\C1C(=O)CC(C)(C)CC1=O | / | / | 2
CCOC(=O)c1csc(NC(=O)CSc2nnnn2-c2ccc(OC)cc2)n1 | -14 | -14 | 3
COc1cnc(-c2ccccc2)nc1Oc1ccc(C(C)(C)C)cc1 | -12 | -47 | 11*
O=C(CSc1nnc(COc2ccccc2)o1)N1CCN(c2ccccc2)CC1 | / | -64 | 3

Screens from PubChem.
